We go through three compounds from ChEMBL document CHEMBL4480458, “Synthesis and Anti-inflammatory Evaluation of ( R)-, ( S)-, and (±)-Sanjuanolide Isolated from Dalea frutescens” (J Nat Prod, 2019).

Calls of active or inactive are those of the source. The rule behind the calls is not given here.

Assay type in all cases: functional, cell-based
Test [1] has as its system RAW264.7. Briefly: Antiinflammatory activity in mouse RAW264.7 cells assessed as inhibition of LPS-induced IL-6 production pretreated for 30 mins followed by LPS-stimulation and measured after 24 hrs by ELISA. The gist of the method:
(§1)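 RAW 264.7 cells were seeded at 400 000 per well in DMEM and held for 24 h at 37 °C, 5% CO2. They were pretreated 30 min with vehicle or compound at 1, 2.5, 5 or 10 μM, then stimulated with LPS at 0.5 μg/mL for 24 h. Supernatant cytokine was measured by ELISA. IC50 was taken from the concentration series, and significance was tested against LPS vehicle.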

Test [2] has as its system RAW264.7. The test can be described thus: Antiinflammatory activity in mouse RAW264.7 cells assessed as inhibition of LPS-induced TNFalpha production pretreated for 30 mins followed by LPS-stimulation and measured after 24 hrs by ELISA. The gist of the method: as §1
The subject of test [3] is RAW264.7. The test can be described thus: Antiinflammatory activity in mouse RAW264.7 cells assessed as inhibition of LPS-induced IL-6 mRNA expression pretreated for 30 mins followed by LPS-stimulation and measured after 24 hrs by trizol reagent based qRT-PCR analysis. The gist of the method:
(§2)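 RAW 264.7 macrophages were grown in DMEM with 10% FBS and penicillin/streptomycin at 37 °C, 5% CO2. Cells were plated at 7.0 × 10^5/plate and incubated overnight, then pretreated 30 min with compound at 2.5 or 10 μM before LPS at 1.0 μg/mL for 24 h. Total RNA was extracted and qPCR was run, with each gene normalized to β-actin. Values are % of LPS control, mean ± SEM of three independent experiments, Student's t test.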

In test [4] the test system is RAW264.7. Briefly: Antiinflammatory activity in mouse RAW264.7 cells assessed as inhibition of LPS-induced ICAM1 mRNA expression pretreated for 30 mins followed by LPS-stimulation and measured after 24 hrs by trizol reagent based qRT-PCR analysis. The method, boiled down:
as §2

Test [5] concerns RAW264.7. Briefly: Antiinflammatory activity in mouse RAW264.7 cells assessed as inhibition of LPS-induced IL1beta mRNA expression pretreated for 30 mins followed by LPS-stimulation and measured after 24 hrs by trizol reagent based qRT-PCR analysis. The gist of the method: as §2
Test [6] deals with RAW264.7. Briefly: Antiinflammatory activity in mouse RAW264.7 cells assessed as inhibition of LPS-induced COX2 mRNA expression pretreated for 30 mins followed by LPS-stimulation and measured after 24 hrs by trizol reagent based qRT-PCR analysis. The gist of the method:
as §2

Test [7] has as its system RAW264.7. Briefly: Antiinflammatory activity in mouse RAW264.7 cells assessed as inhibition of LPS-induced […] mRNA expression pretreated for 30 mins followed by LPS-stimulation and measured after 24 hrs by trizol reagent based qRT-PCR analysis. The gist of the method: as §2
Test [8] relates to RAW264.7. Briefly: Antiinflammatory activity in mouse RAW264.7 cells assessed as inhibition of LPS-induced TNFalpha mRNA expression pretreated for 30 mins followed by LPS-stimulation and measured after 24 hrs by trizol reagent based qRT-PCR analysis. The method, boiled down: as §2

As to `C=C(C)[C@@H](O)Cc1c(O)ccc(C(=O)/C=C/c2ccccc2)c1O`, the inhibition result in the test with RAW264.7 [1] and with RAW264.7 [2] was “inactive” in each case.

On to `C=C(C)C(O)Cc1c(O)ccc(C(=O)/C=C/c2ccccc2)c1O` (racemic), for which the inhibition result with RAW264.7 [3], in the test on RAW264.7 [4], in the test with RAW264.7 [5], in the test on RAW264.7 [6], in the test on RAW264.7 [7] and in the test on RAW264.7 [8] was “Active” each time. In addition, the IC50 in the test on RAW264.7 [1] is 1100 nM; with RAW264.7 [2], 1600 nM.

As to `C=C(C)[C@H](O)Cc1c(O)ccc(C(=O)/C=C/c2ccccc2)c1O`, the inhibition entry in the test on RAW264.7 [3], in the test on RAW264.7 [4], in the test with RAW264.7 [5], in the test on RAW264.7 [6], with RAW264.7 [7] and with RAW264.7 [8] was “Active” in each case. The IC50 came out at 1100 nM in the test with RAW264.7 [1] and 1200 nM in the test with RAW264.7 [2].
